Experimental findings from ChEMBL document CHEMBL2177006 (J Med Chem, 2012) are described below.

Test [1] addresses T1, Beta-secretase 1 (Homo sapiens, UniProt P56817). Kind of test: Inhibition of BACE1 in human HEK293 cells expressing APP Swedish mutant assessed as inhibition of amyloid beta (1 to 40) production after overnight incubation by sandwich ELISA. The format is cell-based.
The target of test [2] is T1, Beta-secretase 1. Kind of test: Inhibition of human recombinant BACE1 using Glu-Ile-Asp-Leu-Met-Val-Leu-Asp as substrate incubated for 60 mins prior to substrate addition measured after 60 mins by FRET assay.
The test system of another test is Rattus norvegicus. The test is described as follows: Antialzheimer activity in Sprague-Dawley rat assessed as reduction in amyloid beta 40 level in CSF at 30 mg/kg, po at 4 hrs by immunoassay relative to control. Details: scale not given: the % may be the effect or the level left. The format is functional. The method in brief:
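At the set time they were euthanized with CO2 for 2 min. CSF was drawn from the cisterna magna with a 30 gauge needle, frozen on dry ice, stored at −80 °C, then assayed for Aβ40 by Meso Scale immunoassay.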

T1 sequence (P56817 whole entry): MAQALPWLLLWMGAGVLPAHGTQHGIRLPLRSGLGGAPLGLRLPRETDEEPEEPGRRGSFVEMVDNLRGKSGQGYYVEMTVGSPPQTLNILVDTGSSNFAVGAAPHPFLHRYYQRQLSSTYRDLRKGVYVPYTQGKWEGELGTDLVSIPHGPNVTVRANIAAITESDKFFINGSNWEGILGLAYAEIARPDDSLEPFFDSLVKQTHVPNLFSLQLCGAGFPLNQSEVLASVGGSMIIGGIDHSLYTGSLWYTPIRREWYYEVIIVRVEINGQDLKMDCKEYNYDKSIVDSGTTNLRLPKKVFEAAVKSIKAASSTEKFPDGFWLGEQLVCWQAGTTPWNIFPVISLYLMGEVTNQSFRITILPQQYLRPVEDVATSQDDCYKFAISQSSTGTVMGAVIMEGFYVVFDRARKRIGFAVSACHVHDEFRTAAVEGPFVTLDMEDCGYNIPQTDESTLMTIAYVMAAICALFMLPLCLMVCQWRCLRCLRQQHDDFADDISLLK

Consider `CC(C)(C)Cc1cnc2c(c1)[C@@H](NC[C@@H](O)[C@H](Cc1ccc3c(c1)OCO3)NC(=O)c1cccnc1F)CC1(CCC1)O2`, for which the IC50 was found to be 64.3 nM at Beta-secretase 1 [1] and 33.2 nM on Beta-secretase 1 [2].
With `CC(C)(C)Cc1cnc2c(c1)[C@@H](NC[C@@H](O)[C@H](Cc1ccc3c(c1)OCO3)NC(=O)c1cccnc1)CC1(CCC1)O2`, the values for the IC50 at Beta-secretase 1 [1] and at Beta-secretase 1 [2] were 67.6 nM and 26.1 nM, respectively.
For `COCC(=O)N[C@@H](Cc1ccc2c(c1)OCO2)[C@H](O)CN[C@H]1CC2(CCC2)Oc2ncc(CC(C)(C)C)cc21`, in that order: 16.8 nM and 5.4 nM.
With `CC(C)C(=O)N[C@@H](Cc1ccc2c(c1)OCO2)[C@H](O)CN[C@H]1CC2(CCC2)Oc2ncc(CC(C)(C)C)cc21`, the 50% inhibitory concentration (IC50) at Beta-secretase 1 [1] is 812 nM.
For `COc1ccc(C[C@H](NC(C)=O)[C@H](O)CN[C@H]2CC3(CCC3)Oc3ncc(CC(C)(C)C)cc32)cc1OC`, the IC50 is 9.3 nM at Beta-secretase 1 [1] and 18.2 nM on Beta-secretase 1 [2].
For `CC(C)(C)Cc1cnc2c(c1)[C@@H](NC[C@@H](O)[C@H](Cc1ccc3c(c1)OCO3)NC(=O)c1ccc(F)nc1)CC1(CCC1)O2`, in that order: 69.5 nM and 48.4 nM.
Consider `CC(=O)N[C@@H](Cc1ccc2c(c1)OCO2)[C@H](O)CN[C@H]1CC2(CCC2)Oc2ncc(CC(C)(C)C)cc21`, for which the IC50 was determined as 5.5 nM at Beta-secretase 1 [1] and 8 nM on Beta-secretase 1 [2]. Besides, the Activity with Rattus norvegicus was determined as 52%.
`CC(=O)N[C@@H](Cc1ccc(OC(F)F)c(OC(F)F)c1)[C@H](O)CN[C@H]1CC2(CCC2)Oc2ncc(CC(C)(C)C)cc21`: the IC50 on Beta-secretase 1 [1] amounted to 238 nM; on Beta-secretase 1 [2], 35.2 nM.
With `C[C@@H](F)C(=O)N[C@@H](Cc1ccc2c(c1)OCO2)[C@H](O)CN[C@H]1CC2(CCC2)Oc2ncc(CC(C)(C)C)cc21`, at Beta-secretase 1 [1], the half-inhibitory concentration (IC50) came out at 55.5 nM.
Consider `CC(C)(C)Cc1cnc2c(c1)[C@@H](NC[C@@H](O)[C@H](Cc1ccc3c(c1)OCO3)NC(=O)c1ccccc1F)CC1(CCC1)O2`, for which the IC50 on Beta-secretase 1 [1] was 1150 nM; at Beta-secretase 1 [2], 76.6 nM.
For `CC(C)(C)Cc1cnc2c(c1)[C@@H](NC[C@@H](O)[C@H](Cc1ccc3c(c1)OCO3)NC(=O)[C@@H]1CCCO1)CC1(CCC1)O2`, in that order: 27.5 nM and 20.4 nM.
